Screens (PubChem)
Compounds with a hit are over-represented: about 1.8% of the library has one in this group of screens.
SUMO HTRF inh = SUMOylation inhibition; AID 2006; HTRF SUMOylation assay, SAE1/SAE2 + UBC9, in vitro; P63279; inhibition, % at 35 µM; 0.36% of 290,000 active; in the data active = inhibition above about 50%, passing the limit was not always enough
HNF4A DNA FP = change in binding of human HNF4 alpha to DNA | HNF4a-FITC DNA binding, fluorescence polarization, 1 h | activity change, % at 10 µM | 0.3% of 360,000 active; in the data active = activity change above about 30%, passing the limit was not always enough
Target sequence (P41235 whole entry, looked up): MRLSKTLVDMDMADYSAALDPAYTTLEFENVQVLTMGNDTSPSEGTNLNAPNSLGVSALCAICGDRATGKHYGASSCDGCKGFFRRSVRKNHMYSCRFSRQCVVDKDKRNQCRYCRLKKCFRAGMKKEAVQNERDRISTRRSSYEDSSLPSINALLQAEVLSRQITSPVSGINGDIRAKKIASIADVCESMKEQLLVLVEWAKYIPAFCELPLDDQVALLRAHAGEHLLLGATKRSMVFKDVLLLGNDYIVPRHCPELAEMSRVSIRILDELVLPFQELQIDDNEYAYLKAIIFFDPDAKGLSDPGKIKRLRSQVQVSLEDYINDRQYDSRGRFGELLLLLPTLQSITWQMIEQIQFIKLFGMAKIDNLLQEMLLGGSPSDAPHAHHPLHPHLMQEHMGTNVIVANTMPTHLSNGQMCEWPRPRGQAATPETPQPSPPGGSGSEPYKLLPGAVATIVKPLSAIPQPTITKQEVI
Rpn11 inh = Rpn11 (human) deubiquitinase inhibition | human 26S proteasome, Ub4-pepOG fluorescence polarization; 20S core pre-blocked with epoxomicin | O00487 | calls only at 20 µM | 0.59% of 360,000 active;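 active = inhibition at 20 µM, scaled to each plate's controls, above about 33%, limit read from the data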
TPT1 inh = blocks Candida albicans tRNA 2'-phosphotransferase. recombinant caTPT1, FP RNA substrate dephosphorylation. inhibition, % at 5 µM. 0.81% of 300,000 active;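 active = inhibition above the mean of all tested compounds plus 3 SD, set per screening campaign, cut at about 24% in these data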;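 also: plate controls were DMSO alone for no effect and ferristatin control at 100 nM for full effect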
CSN deneddyl inh = blocks human CSN-mediated cullin deneddylation. inhibition, % at 12.5 µM. Purified CSN, SCF-Nedd8-OG deneddylation, fluorescence polarization. 0.38% of 360,000 active. Q92905;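 active = pattern-corrected inhibition above about 35%, with an unprinted fluorescence ratio check between 0.5 and 1.5, limit read from the data, passing the limit was not always enough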;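 also: 0% = enzyme with substrate and 100% = substrate without enzyme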
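Assay system: purified human Csn5 enzyme expressed in HEK293T cells; measure: % inhibition; also added: SCFSkp2-Nedd8OG substrate at 10 nM final; technique: fluorescence polarization; times: reaction 90 min, room temperature; medium: Tris buffer pH 7.5, NaCl, DTT, Tween-20, trehalose, ovalbumin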
SENP1 inh = SENP1 (human) catalytic domain inhibition; AID 624204; Q9P0U3; 0.21% of 360,000 active; inhibition, % at 10 µM; recombinant SENP1 catalytic domain, CyPet-SUMO1-YPet FRET cleavage;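 active = inhibition at least 30% at 10 µM, raw YFP signal under a set limit, fluorescence ratio 0.5 to 1.5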;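 also: 0% = enzyme with DMSO and 100% = no enzyme wells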
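System: Recombinant human SENP1 catalytic domain, His6-tagged | Incubation: Enzyme reaction for 50 min at room temperature, dark | Medium: Tris pH 8 with BME, BSA, NP40 and catalase | Also added: 25 nM SUMO1 FRET substrate | Compound: 10 µM single point, 0.5% DMSO | Measured by: FRET fluorescence in CFP and YFP emission channels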
TPT1 inh confirm = confirmation of Candida albicans TPT1 inhibitors. shares compounds with TPT1 inh. recombinant caTPT1, fluorescence polarization, RNase T1 coupled. inhibition, % at 5 µM. 74% of 2,400 active;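 active = inhibition above the primary screen limit, the mean inhibition of all tested compounds plus 3 SD, cut at about 25% in these data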
RNase T1 inh = blocks Aspergillus oryzae RNase T1, a TPT1 counter-screen; shares compounds with TPT1 inh; RNase T1 cleavage, fluorescence polarization, 1536-well; inhibition, % at 5 µM; 83% of 2,400 active;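 active = inhibition above the solvent-only control well mean plus 3 SD, limit set per screening run, cut at about 23% in these data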;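 also: plate controls were DMSO wells with enzyme for no effect and wells without RNase T1 for full effect; inhibitors block cleavage so intact labeled substrate keeps polarization high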
Rpn11 inh conf = Rpn11 inhibition confirmation, single concentration; shares compounds with Rpn11 inh; purified human 26S proteasome, Ub4-pepOG fluorescence polarization; proteasome pretreated with epoxomicin; inhibition, % at 20 µM; 29% of 1,900 active; AID 602318
MMP-2 counter-1 = blocks human MMP-2, flagging nonselective RPN11 hits | inhibition, % at 20 µM | recombinant MMP-2, FRET peptide cleavage fluorescence | 4% of 1,900 active | shares compounds with Rpn11 inh;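 also: human MMP-2 activated beforehand with APMA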
Thrombin FP = thrombin (bovine) inhibition counter-screen; shares compounds with Rpn11 inh; bovine thrombin cleavage of Ub4-pepOG, fluorescence polarization; inhibition, % at 20 µM; 13% of 1,900 active;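 active = mean inhibition at least 40% at 20 µM, or signal 3 deviations below plate average, so some actives read negative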;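 also: plate controls were thrombin with DMSO for no effect and buffer wells lacking thrombin for full effect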
CSN5 deneddyl = Csn5 (human) deneddylation inhibition, single-concentration validation | Csn5 deneddylation of SCF-Nedd8OG, fluorescence polarization, 90 min | 62% of 540 active | shares compounds with CSN deneddyl inh | inhibition, % at 16.6 µM; in the data active = inhibition above about 50%;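 also: 0% = DMSO with enzyme and 100% = no enzyme wells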
MMP-2 counter-2 = blocks human MMP-2 in a CSN deneddylation counter-screen; AID 720655; shares compounds with CSN deneddyl inh; inhibition, % at 16.6 µM; recombinant MMP-2, FRET substrate fluorescence, 60 min; 33% of 540 active;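 active = corrected plate-normalized z-score of 5 or more, or -5 or less, or inhibition of 15% or more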;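 also: plate controls were DMSO wells with enzyme for no effect and buffer wells lacking MMP-2 for full effect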
Thrombin cntr = blocks bovine thrombin in a CSN deneddylation counter-screen. shares compounds with CSN deneddyl inh. bovine thrombin cleavage of Ub4-pepOG, fluorescence polarization. inhibition, % at 16.6 µM. 49% of 540 active. AID 720656;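 active = inhibition at or above a set limit, with a fluorescence interference ratio between 0.5 and a set maximum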
* = called active by the depositor; i = inactive; / = no result given; + = active, no number. Rule as the data show it, unless noted: active = inhibition above about 40%; inactive = the rest.

SMILES	SUMO HTRF inh	HNF4A DNA FP	Rpn11 inh	TPT1 inh	CSN deneddyl inh	SENP1 inh	TPT1 inh confirm	RNase T1 inh	CSN5 deneddyl	MMP-2 counter-2	Thrombin cntr	others
CNC(=O)C[C@@H]1C(=O)N(Cc2ccccc2)CC1(C)C	/	-4	i	/	-2	2	/	/	/	/	/
CC(=O)NCCN=C(C)c1sc2ccccc2c1O	-12	-3	i	1	0	-149	/	/	/	/	/
Cn1c(O)c(/C=N/NC(=O)c2cc3ccccc3cc2O)c2ccccc21	5	62	/	122*	40*	-25	127*	125*	75*	1	45*
CC(=O)Oc1ccc(S(=O)(=O)c2ccc(OC(C)=O)cc2)cc1	5	-2	i	-2	-9	1	/	/	/	/	/
O=C(O)C(c1ccccc1)N1C(=O)/C(=C\c2ccc(-c3ccccc3Cl)o2)SC1=S (stereo not given)	24	62	/	124*	92*	-26	128*	130*	-58	5	94*
Cc1c(O)ccc(-c2n[nH]c(C(=O)O)c2-c2nc3ccccc3s2)c1O	-9	-1	i	2	1	-12	/	/	/	/	/
C(=C\c1ccco1)/C1=NN(c2ccccc2)C(c2ccco2)C1 (stereo not given)	49	33	+	53*	84*	-21	38*	47*	62*	-3	31*	Rpn11 inh conf=70*;MMP-2 counter-1=7;Thrombin FP=55*
CN(C)c1ccc(/C=C/C(=O)c2cc(Cl)ccc2O)cc1	17	75*	/	40*	71*	-1	50*	60*	68*	-18	42*
O=C(O)c1ccc(N/N=C/C=C/c2ccc([N+](=O)[O-])o2)cc1	20	24	i	44*	45*	78*	63*	72*	43	6	14
CCOCCCNc1nc2c(C)cccn2c(=O)c1/C=C1\SC(=S)N(CC(C)C)C1=O	12	57*	+	52*	47*	92	76*	95*	76*	-5	20*	Rpn11 inh conf=91*;MMP-2 counter-1=60*;Thrombin FP=72*
CC(OC(=O)/C(C#N)=C/c1ccc(N(C)C)cc1)C(=O)N(C)c1ccccc1 (stereo not given)	/	107*	/	121*	71*	-24	130*	132*	62*	-20	73*
CC(=O)N(C)c1ccc(NC(=S)Nc2ccccc2)cc1	-2	0	i	-2	-5	0	/	/	/	/	/
COc1cccc(C(=O)CC(=O)C(=O)Nc2cc(Cl)c(OC)cc2OC)c1	15	7	i	0	-2	2	/	/	/	/	/
CCOc1ccc(NC(=O)CCn2cccc2)cc1	-37	3	i	4	3	2	/	/	/	/	/
